Measurements: ChEMBL document CHEMBL3098111, “Discovery of 2,5-diarylnicotinamides as selective orexin-2 receptor antagonists (2-SORAs)” (Bioorg Med Chem Lett, 2013)
Values belong to the compound of their own block, whether it stands above or below them.

Columns and labels:
Orexin receptor type 2 [1] = target: T1, Orexin receptor type 2 (Homo sapiens, UniProt O43614); assay: Displacement of [3H]SB-674042 from human orexin-2 receptor after 60 mins by scintillation counting analysis
T1 sequence (O43614 whole entry): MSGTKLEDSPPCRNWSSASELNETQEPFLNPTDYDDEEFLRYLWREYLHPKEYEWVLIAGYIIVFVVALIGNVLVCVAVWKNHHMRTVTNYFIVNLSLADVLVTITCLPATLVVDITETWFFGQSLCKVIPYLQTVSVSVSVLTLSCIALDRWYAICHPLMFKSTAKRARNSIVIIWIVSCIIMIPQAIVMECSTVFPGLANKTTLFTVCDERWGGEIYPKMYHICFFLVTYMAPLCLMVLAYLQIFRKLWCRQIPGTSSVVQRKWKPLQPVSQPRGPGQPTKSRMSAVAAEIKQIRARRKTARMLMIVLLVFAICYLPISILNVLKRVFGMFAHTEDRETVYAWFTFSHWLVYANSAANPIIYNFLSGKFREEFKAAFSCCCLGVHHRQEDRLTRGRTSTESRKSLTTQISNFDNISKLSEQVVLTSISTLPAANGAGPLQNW
In short: (§1)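 Radioligand binding on membranes from human cells overexpressing the orexin receptor. Inhibition of high-affinity radioligand binding measured and expressed as Ki.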

Homo sapiens = species: Homo sapiens; assay: Selectivity ratio of Ki for human orexin-1 receptor to Ki for human orexin-2 receptor
In short: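 Radioligand binding: a high-affinity radioligand was bound to membranes from human cells overexpressing OX1R or OX2R, and inhibition of that binding was measured and expressed as Ki. The ratio is the OX1R Ki divided by the OX2R Ki.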

[2] = target: T2, Orexin/Hypocretin receptor type 1 (Homo sapiens, UniProt O43613); assay: Displacement of [3H]SB-674042 from human orexin-1 receptor after 60 mins by scintillation counting analysis; in short: as §1
T2 sequence (O43613 whole entry): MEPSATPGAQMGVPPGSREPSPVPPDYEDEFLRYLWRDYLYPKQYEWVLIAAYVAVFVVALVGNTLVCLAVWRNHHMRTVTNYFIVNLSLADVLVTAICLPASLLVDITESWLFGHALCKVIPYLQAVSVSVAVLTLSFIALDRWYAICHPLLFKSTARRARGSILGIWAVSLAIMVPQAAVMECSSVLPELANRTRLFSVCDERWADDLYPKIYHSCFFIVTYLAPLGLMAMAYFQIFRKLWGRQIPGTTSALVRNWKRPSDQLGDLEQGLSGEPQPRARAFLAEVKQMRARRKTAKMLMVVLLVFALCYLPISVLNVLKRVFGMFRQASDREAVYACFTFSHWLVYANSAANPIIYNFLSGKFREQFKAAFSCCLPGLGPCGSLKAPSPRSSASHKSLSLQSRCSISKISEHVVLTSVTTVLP

[3] = Clearance in rat at 10 mg/kg; assay type: ADME, organism-based; design: dose 10 mg/kg; settings: in vivo
[4] = Bioavailability in rat at 10 mg/kg; assay type: ADME, organism-based; settings: in vivo
MAO-A = MAO-A (Homo sapiens, UniProt P21397); assay: Inhibition of human MAO-A at 10 uM relative to control
Chain of MAO-A (P21397 whole entry): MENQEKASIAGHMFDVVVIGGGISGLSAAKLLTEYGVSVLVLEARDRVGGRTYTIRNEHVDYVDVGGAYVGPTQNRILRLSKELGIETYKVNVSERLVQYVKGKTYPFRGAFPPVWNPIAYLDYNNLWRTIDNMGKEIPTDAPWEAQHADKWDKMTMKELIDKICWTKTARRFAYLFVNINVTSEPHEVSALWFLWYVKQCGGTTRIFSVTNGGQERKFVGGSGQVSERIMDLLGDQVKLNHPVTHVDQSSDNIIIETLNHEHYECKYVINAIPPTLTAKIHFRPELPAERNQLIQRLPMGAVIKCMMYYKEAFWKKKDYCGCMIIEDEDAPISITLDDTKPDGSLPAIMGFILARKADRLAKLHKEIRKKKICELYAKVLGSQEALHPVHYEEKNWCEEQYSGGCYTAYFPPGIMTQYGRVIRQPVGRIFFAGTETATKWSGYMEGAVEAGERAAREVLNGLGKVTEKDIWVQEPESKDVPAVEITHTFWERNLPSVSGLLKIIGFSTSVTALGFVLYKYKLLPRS

MAO-B = MAO-B (Homo sapiens, UniProt P27338); assay: Inhibition of human MAO-B at 10 uM relative to control
Chain of MAO-B (P27338 whole entry): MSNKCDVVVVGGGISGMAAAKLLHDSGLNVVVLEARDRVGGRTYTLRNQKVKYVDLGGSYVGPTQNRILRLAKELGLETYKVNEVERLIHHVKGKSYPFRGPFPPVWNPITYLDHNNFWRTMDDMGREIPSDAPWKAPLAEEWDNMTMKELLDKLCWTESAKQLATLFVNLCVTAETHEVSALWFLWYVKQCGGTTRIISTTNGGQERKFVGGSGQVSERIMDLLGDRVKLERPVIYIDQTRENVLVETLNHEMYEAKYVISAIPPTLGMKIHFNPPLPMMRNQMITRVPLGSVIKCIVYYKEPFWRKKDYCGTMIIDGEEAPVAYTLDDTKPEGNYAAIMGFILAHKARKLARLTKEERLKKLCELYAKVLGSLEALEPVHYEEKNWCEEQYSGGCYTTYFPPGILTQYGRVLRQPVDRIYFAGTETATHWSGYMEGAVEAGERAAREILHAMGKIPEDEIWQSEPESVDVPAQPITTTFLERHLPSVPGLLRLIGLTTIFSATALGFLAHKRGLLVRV

[5] = target: L-type calcium channel, phenylalkylamine binding site (Rattus norvegicus, UniProt P22002+P27732+Q02485); assay: Inhibition of rat L-type calcium channel phenylalkylamine binding site at 10 uM relative to control
[6] = target: 5-hydroxytryptamine receptor 1A (Homo sapiens, UniProt P08908); assay: Inhibition of human 5-HT1A receptor
Chain of 5-hydroxytryptamine receptor 1A (P08908 whole entry): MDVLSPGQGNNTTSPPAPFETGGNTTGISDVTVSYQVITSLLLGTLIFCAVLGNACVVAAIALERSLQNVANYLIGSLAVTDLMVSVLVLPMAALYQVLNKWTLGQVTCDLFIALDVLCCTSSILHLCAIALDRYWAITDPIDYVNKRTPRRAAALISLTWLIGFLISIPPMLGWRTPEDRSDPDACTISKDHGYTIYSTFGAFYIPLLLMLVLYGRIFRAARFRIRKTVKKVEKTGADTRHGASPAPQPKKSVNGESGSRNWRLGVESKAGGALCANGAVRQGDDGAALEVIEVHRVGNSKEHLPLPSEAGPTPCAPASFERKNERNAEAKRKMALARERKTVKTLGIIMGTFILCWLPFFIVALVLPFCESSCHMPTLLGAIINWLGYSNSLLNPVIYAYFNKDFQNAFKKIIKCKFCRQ

hERG (KCNH2) [7] = target: T3, hERG (KCNH2) (Homo sapiens, UniProt Q12809); assay: Inhibition of human ERG at 1 uM relative to control
T3 sequence (Q12809 whole entry): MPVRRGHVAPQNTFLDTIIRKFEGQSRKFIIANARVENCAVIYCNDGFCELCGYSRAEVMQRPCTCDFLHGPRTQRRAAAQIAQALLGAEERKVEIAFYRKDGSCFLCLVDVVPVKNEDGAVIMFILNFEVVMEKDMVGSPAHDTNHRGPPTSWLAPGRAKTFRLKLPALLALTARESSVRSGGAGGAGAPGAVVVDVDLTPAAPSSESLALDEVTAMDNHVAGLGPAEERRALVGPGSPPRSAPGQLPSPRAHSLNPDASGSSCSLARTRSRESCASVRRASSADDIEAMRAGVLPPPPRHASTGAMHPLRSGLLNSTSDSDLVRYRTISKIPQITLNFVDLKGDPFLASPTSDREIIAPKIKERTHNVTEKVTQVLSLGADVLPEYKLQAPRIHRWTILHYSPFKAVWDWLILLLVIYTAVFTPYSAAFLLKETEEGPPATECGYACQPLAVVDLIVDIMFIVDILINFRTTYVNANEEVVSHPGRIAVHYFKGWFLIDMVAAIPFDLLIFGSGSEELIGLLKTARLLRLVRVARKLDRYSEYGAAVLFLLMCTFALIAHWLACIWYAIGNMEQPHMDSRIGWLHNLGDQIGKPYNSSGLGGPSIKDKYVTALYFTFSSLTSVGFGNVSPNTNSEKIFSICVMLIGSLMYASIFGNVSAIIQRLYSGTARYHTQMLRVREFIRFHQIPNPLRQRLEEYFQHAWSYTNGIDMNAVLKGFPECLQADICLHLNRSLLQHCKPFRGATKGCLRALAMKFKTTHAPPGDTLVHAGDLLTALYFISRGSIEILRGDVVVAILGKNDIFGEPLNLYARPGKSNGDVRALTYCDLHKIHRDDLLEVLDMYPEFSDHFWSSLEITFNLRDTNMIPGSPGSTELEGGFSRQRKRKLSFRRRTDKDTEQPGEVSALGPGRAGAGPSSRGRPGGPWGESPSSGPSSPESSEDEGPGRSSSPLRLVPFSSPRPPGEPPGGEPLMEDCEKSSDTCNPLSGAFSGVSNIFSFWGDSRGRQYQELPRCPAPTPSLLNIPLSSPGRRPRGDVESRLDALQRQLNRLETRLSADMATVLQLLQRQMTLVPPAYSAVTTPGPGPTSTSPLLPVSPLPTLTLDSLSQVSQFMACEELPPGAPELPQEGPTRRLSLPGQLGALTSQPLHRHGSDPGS

hERG (KCNH2) [8] = target: T3, hERG (KCNH2); assay: Inhibition of human ERG at 0.1 uM relative to control
[9] = Cmax in rat EEG model at 15 mg/kg, po; assay type: ADME, organism-based; design: dose 15 mg/kg, route oral; settings: in vivo
[10] = target: L-type calcium channel, dihydropyridine binding site (Rattus norvegicus, UniProt P22002+P27732+Q02485); assay: Inhibition of rat L-type calcium channel dihydropyridine binding site at 10 uM relative to control
[11] = Inhibition of guinea pig adenosine transporter; design: species or system Cavia porcellus
[12] = Fraction unbound in rat plasma by equilibrium dialysis method; assay type: ADME, cell-free
[13] = target: 5-hydroxytryptamine receptor 2B (Homo sapiens, UniProt P41595); assay: Inhibition of human 5-HT2B receptor
Chain of 5-hydroxytryptamine receptor 2B (P41595 whole entry): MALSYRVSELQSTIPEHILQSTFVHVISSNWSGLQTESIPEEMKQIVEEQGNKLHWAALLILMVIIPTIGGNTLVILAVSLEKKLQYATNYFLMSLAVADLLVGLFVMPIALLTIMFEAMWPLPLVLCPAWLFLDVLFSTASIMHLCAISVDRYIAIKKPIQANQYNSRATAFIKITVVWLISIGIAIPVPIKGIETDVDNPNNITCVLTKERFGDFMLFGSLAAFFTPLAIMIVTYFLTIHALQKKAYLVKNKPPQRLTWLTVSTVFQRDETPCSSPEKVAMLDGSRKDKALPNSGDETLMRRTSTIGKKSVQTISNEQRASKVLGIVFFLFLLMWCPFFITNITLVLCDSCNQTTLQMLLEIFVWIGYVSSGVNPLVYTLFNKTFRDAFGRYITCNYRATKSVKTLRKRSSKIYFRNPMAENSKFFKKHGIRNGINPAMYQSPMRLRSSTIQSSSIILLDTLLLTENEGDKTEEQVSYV

[14] = Lipophilicity, log P of the compound; assay type: physicochemical; settings: octanol/water
hERG (KCNH2) [15] = target: T3, hERG (KCNH2); assay: Inhibition of human ERG at 10 uM relative to control
[16] = Inhibition of rabbit monoamine transporter; design: species or system Oryctolagus cuniculus
[17] = target: Voltage-gated inwardly rectifying potassium channel KCNH2 (Homo sapiens, UniProt Q12809); assay: Inhibition of human ERG
[18] = target: L-type calcium channel, benzothiazepine binding site (Rattus norvegicus, UniProt P22002+P27732+Q02485); assay: Inhibition of rat L-type calcium channel benzothiazepine binding site at 10 uM relative to control
Nucleic Acid = assay: Ratio of drug level in CSF to plasma in rat at 3 mg/kg, po after 1 hr; assay type: ADME, organism-based; design: dose 3 mg/kg, route oral
[19] = AUC in rat EEG model at 15 mg/kg, po; assay type: ADME, organism-based; design: dose 15 mg/kg, route oral; settings: in vivo
[20] = Fraction unbound in human plasma by equilibrium dialysis method; assay type: ADME, cell-free
MDR1 (P-gp, ABCB1) = MDR1 (P-gp, ABCB1) (Homo sapiens, UniProt P08183); assay: Activity at human MDR1 expressed in pig LLC-PK cells assessed as efflux ratio of permeability from basolateral to apical side over apical to basolateral side; assay type: ADME, cell-based; settings: LLC-PK1
Mu-type opioid receptor = Mu-type opioid receptor (Homo sapiens, UniProt P35372); assay: Inhibition of human mu opioid receptor
Chain of Mu-type opioid receptor (P35372 whole entry): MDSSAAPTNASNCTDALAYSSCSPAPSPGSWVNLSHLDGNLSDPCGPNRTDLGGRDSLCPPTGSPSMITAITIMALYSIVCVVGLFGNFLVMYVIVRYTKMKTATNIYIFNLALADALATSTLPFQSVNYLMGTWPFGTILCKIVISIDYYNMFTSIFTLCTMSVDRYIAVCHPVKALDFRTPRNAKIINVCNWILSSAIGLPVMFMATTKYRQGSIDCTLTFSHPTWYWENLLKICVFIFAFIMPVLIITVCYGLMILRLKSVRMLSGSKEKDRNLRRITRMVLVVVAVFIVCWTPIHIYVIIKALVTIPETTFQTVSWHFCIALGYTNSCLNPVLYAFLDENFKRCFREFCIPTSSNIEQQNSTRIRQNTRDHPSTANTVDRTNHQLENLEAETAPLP

hERG (KCNH2) [21] = target: T3, hERG (KCNH2); assay: Inhibition of human ERG at 10 nM relative to control
[22] = target: T2, Orexin/Hypocretin receptor type 1; assay: Antagonist activity at human orexin-1 receptor assessed as inhibition of orexin-A-induced intracellular calcium mobilization after 30 mins by cell-based FLIPR assay; assay type: functional
In short: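 Cell-based FLIPR functional assay in orexin receptor-expressing cells, with Ca2+ flux as the read-out of orexin-driven receptor activation.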

D(3) dopamine receptor = D(3) dopamine receptor (Homo sapiens, UniProt P35462); assay: Inhibition of human dopamine D3 receptor
Chain of D(3) dopamine receptor (P35462 whole entry): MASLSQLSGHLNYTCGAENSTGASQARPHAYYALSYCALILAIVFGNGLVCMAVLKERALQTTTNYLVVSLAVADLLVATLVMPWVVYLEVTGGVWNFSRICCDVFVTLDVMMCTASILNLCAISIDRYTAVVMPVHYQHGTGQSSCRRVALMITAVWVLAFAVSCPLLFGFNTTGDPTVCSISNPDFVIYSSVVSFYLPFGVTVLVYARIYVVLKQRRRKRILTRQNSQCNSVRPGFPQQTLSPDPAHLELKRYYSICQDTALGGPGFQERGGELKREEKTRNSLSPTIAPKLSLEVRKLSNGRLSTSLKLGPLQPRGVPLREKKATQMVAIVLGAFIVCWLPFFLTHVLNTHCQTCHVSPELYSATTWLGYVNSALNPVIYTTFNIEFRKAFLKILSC

Orexin receptor type 2 [23] = target: T1, Orexin receptor type 2; assay: Antagonist activity at human orexin-2 receptor assessed as inhibition of orexin-A-induced intracellular calcium mobilization after 30 mins by cell-based FLIPR assay; assay type: functional
[24] = target: 5-hydroxytryptamine receptor 1B (Rattus norvegicus, UniProt P28564); assay: Inhibition of rat 5-HT1B receptor
Chain of 5-hydroxytryptamine receptor 1B (P28564 whole entry): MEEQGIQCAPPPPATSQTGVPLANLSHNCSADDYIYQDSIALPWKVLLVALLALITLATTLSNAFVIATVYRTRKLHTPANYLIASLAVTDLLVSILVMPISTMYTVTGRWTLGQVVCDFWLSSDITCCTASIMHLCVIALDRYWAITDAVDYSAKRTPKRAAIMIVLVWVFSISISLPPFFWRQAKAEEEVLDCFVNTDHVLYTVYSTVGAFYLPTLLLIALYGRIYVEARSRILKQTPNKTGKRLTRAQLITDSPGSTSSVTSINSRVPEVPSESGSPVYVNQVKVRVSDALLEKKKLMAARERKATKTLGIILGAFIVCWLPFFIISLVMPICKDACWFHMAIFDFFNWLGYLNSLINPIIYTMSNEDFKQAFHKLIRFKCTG

[25] = Ratio of drug level in brain to plasma in rat at 3 mg/kg, po after 1 hr; assay type: ADME, organism-based; design: dose 3 mg/kg, route oral; settings: read-out: BPR
[26] = Clearance in rat; assay type: ADME, organism-based; settings: in vivo
[27] = Oral bioavailability in rat; assay type: ADME, organism-based; settings: in vivo
[28] = Half life in rat; assay type: ADME, organism-based; settings: in vivo

SMILES: Cc1cc(C)cc(-c2cnc(-c3cccnc3)c(C(=O)N(C)Cc3ccc4nccnc4c3)c2)c1
Ki (Orexin receptor type 2 [1]): 78.5 nM
Ratio Ki (Homo sapiens): 92
Ki [2]: 7250 nM

SMILES: COc1ccc(CNC(=O)c2cc(-c3cc(F)cc(F)c3)cnc2-c2cccnc2)cc1OC
Ki (Orexin receptor type 2 [1]): 8.3 nM
Ratio Ki (Homo sapiens): 620
Ki [2]: 5150 nM

SMILES: Cc1cc(C)cc(-c2cnc(-c3cccnc3)c(C(=O)N(C)Cc3ccc4c(c3)OCO4)c2)c1
Ki (Orexin receptor type 2 [1]): 580 nM
Ratio Ki (Homo sapiens): 3.3
Ki [2]: 1900 nM

SMILES: Cc1cc(C)cc(-c2cnc(-c3cccnc3)c(C(=O)NCc3ccc4c(c3)OCO4)c2)c1
Ki (Orexin receptor type 2 [1]): 17 nM
Ratio Ki (Homo sapiens): 208
Ki [2]: 3550 nM

SMILES: COc1ccc(CNC(=O)c2cc(-c3cc(C)cc(C)c3)cnc2-c2cccnc2)cc1
Ki (Orexin receptor type 2 [1]): 22 nM
Ratio Ki (Homo sapiens): 135
Ki [2]: 2980 nM

SMILES: COc1ccc(CNC(=O)c2cc(-c3cc(C(F)(F)F)cc(C(F)(F)F)c3)cnc2-c2cccnc2)cc1OC
Ki (Orexin receptor type 2 [1]): 121 nM
Ratio Ki (Homo sapiens): 537
Ki [2]: 65000 nM

SMILES: Cc1cc(C)cc(-c2cnc(-c3cccnc3)c(C(=O)NCc3ccc(F)c(C)c3)c2)c1
Ki (Orexin receptor type 2 [1]): 18 nM
Ratio Ki (Homo sapiens): 61
Ki [2]: 1100 nM

SMILES: COc1cccc(CNC(=O)c2cc(-c3cc(C)cc(C)c3)cnc2-c2cccnc2)c1
Ki (Orexin receptor type 2 [1]): 40.5 nM
Ratio Ki (Homo sapiens): 83
Ki [2]: 3350 nM

SMILES: COc1ccc(CNC(=O)c2cc(-c3cc(Cl)cc(Cl)c3)cnc2-c2cccnc2)cc1OC.Cl
Kp at 1 h [25]: 0.19
clearance [26]: 2.34 L/h/kg
bioavailability [27]: 55%
half-life [28]: 54 min

Continued by falling Ki (Orexin receptor type 2 [1]), values first:

Ki (Orexin receptor type 2 [1]): 4.8 nM
Ratio Ki (Homo sapiens): 174
Ki [2]: 833 nM
SMILES: Cc1cc(C)cc(-c2cnc(-c3cccnc3)c(C(=O)NCc3ccc(N(C)C)cc3)c2)c1

Ki (Orexin receptor type 2 [1]): 4.1 nM
Ratio Ki (Homo sapiens): 58
Ki [2]: 236 nM
SMILES: Cc1cc(C)cc(-c2cnc(-c3cccnc3)c(C(=O)NCc3ccc(C(F)(F)F)c(F)c3)c2)c1

Ki (Orexin receptor type 2 [1]): 3 nM
Ratio Ki (Homo sapiens): 91
Ki [2]: 273 nM
SMILES: Cc1cc(C)cc(-c2cnc(-c3cccnc3)c(C(=O)NCc3ccc4c(c3)CCN4C)c2)c1

Ki (Orexin receptor type 2 [1]): 1.3 nM
Ratio Ki (Homo sapiens): 574
Ki [2]: 747 nM
SMILES: COc1ccc(CNC(=O)c2cc(-c3cccc(Cl)c3)cnc2-c2cccnc2)cc1OC

Ki (Orexin receptor type 2 [1]): 0.8 nM
Ratio Ki (Homo sapiens): 1340
Ki [2]: 1070 nM
SMILES: COc1ccc(CNC(=O)c2cc(-c3cc(C)cc(F)c3)cnc2-c2cccnc2)cc1OC

Ki (Orexin receptor type 2 [1]): 0.7 nM
Ratio Ki (Homo sapiens): 660
clearance [3]: 3.96 L/h/kg
Ki [2]: 462 nM
bioavailability [4]: 12%
SMILES: COc1ccc(CNC(=O)c2cc(-c3cc(C)cc(C)c3)cnc2-c2cccnc2)cc1OC

Ki (Orexin receptor type 2 [1]): 0.6 nM
Ratio Ki (Homo sapiens): 1810
Ki [2]: 1090 nM
SMILES: COc1ccc(CNC(=O)c2cc(-c3cc(F)cc(Cl)c3)cnc2-c2cccnc2)cc1OC

inhibition at 10 µM (MAO-A): 41%
inhibition at 10 µM (MAO-B): 31%
inhibition at 10 µM [5]: 4%
IC50 [6]: 2300 nM
Ki [6]: 1310 nM
Ki (Orexin receptor type 2 [1]): 0.07 nM
Cmax [9]: 2.3 µM
inhibition at 10 µM [10]: 24%
IC50 [11]: 2530 nM
Ki [11]: 866 nM
fraction unbound [12]: 0.047
IC50 [13]: 1040 nM
Ki [13]: 662 nM
logP [14]: 3.6
IC50 [16]: 8210 nM
Ki [16]: 6820 nM
inhibition at 10 µM [18]: 1%
Ratio (Nucleic Acid): 0.2%
AUC [19]: 9 µM·h
fraction unbound [20]: 0.032
efflux ratio (MDR1 (P-gp, ABCB1)): 6.4
IC50 (Mu-type opioid receptor): 5020 nM
Ki (Mu-type opioid receptor): 2040 nM
IC50 [22]: 292 nM
Ki [2]: 94.5 nM
IC50 (D(3) dopamine receptor): 9540 nM
Ki (D(3) dopamine receptor): 3240 nM
IC50 (Orexin receptor type 2 [23]): 12 nM
IC50 [24]: 2400 nM
Ki [24]: 2280 nM
SMILES: COc1ccc(CNC(=O)c2cc(-c3cc(Cl)cc(Cl)c3)cnc2-c2cccnc2)cc1OC
inhibition at 1 µM (hERG (KCNH2) [7]): 17%
inhibition at 0.1 µM (hERG (KCNH2) [8]): 12%
inhibition at 10 µM (hERG (KCNH2) [15]): 58%
IC50 [17]: 6950 nM
inhibition at 0.01 µM (hERG (KCNH2) [21]): 3%
